Assay outcomes (PubChem)
CAL PDZ FP-1: human CAL PDZ-peptide interaction inhibition; Q9HD26; purified CAL PDZ, TMR-peptide fluorescence polarization, 1 h; inhibition, % at 20 µM; 0.02% of 330,000 active;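 active = highest replicate inhibition of at least 40%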;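 also: plate controls were DMSO neutral control wells for no effect and unlabeled competitor peptide control wells for full effect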
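Control set: unlabelled peptide and DMSO controls / Material: purified CerCALP PDZ construct / Timing: 1 h incubation at room temperature before polarization reading / Doses: 20 µM, one dose / Detection: fluorescence polarization (mP)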
ATG4B inhibitor: ATG4B (human) cysteine protease inhibition; Q9Y4P1; 0.51% of 340,000 active; AID 504462; ATG4B cleavage of LC3-PLA2, NBD-HPC fluorescence, 1 h; inhibition, % at 8.33 µM; in the data active = inhibition above about 40%
Target sequence (Q9Y4P1 whole entry, looked up): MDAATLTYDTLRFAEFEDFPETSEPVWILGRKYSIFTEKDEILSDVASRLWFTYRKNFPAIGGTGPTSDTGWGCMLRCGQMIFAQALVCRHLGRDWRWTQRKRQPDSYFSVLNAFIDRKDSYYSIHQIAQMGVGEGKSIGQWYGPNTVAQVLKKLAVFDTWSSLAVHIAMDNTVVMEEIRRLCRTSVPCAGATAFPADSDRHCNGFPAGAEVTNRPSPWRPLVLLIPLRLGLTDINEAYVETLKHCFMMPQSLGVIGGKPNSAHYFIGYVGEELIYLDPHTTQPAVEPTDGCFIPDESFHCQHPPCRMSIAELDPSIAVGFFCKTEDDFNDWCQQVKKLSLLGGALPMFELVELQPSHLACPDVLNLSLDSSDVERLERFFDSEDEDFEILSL
SR-BI uptake up: enhances SR-BI lipid uptake from DiI-HDL. activation, % at 12.5 µM. CHO ldlA[mSR-BI] cells, DiI-HDL uptake fluorescence, 3 h; 100 = double the neutral-control signal. 0.096% of 320,000 active;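 active = mean replicate activation of at least 60% and every replicate at or above 60%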;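 also: 0% = median plate neutral-control signal and 100% = twice that signal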
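Assay system: LDL receptor-deficient CHO ldlA cells overexpressing murine SR-BI / Medium: BSA-supplemented, HEPES-buffered Ham's F12, pH 7.4 / Probe or stimulus: DiI-labelled HDL at 10 µg/mL final / Timing: compound with DiI-HDL co-incubation, 3 h at 37 °C / Technique: bottom-read cell fluorescence after medium removal, ex 550/em 595 nm / Measure: HDL uptake via cellular fluorescence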
CAL PDZ FP-2: inhibitors of human CAL PDZ peptide binding | AID 602252 | purified CAL PDZ, TMR-peptide fluorescence polarization, 1 h | inhibition, % at 24.9 µM | 0.92% of 300,000 active;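 active = mean inhibition of at least 30% with at least half of replicates also reaching 30%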;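 also: 0% = DMSO neutral control and 100% = excess unlabeled competitor peptide PRC23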
SR-BI DiI inh: blocks mouse SR-BI lipid uptake from DiI-HDL; Q61009; ldlA[mSR-BI] CHO cells, DiI-HDL uptake fluorescence, 3 h; inhibition, % at 12.5 µM; 0.96% of 320,000 active; AID 488896;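 active = mean replicate inhibition of at least 70% and a set share of replicates each scoring 70 or more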;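 also: 0% = median of neutral control wells and 100% = median of positive control wells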
* hit, by the source's call; ? = inconclusive; . = no result shown. Shown are actives, neighbours in structure and some others; about 2.3% of the full set was active somewhere.

SMILES	CAL PDZ FP-1	ATG4B inhibitor	SR-BI uptake up	CAL PDZ FP-2	SR-BI DiI inh
O=C(Nc1cc(Sc2ccccn2)cc([N+](=O)[O-])c1)c1ccc([N+](=O)[O-])cc1	.	-9	-90	-7	90*
NC(=O)NC(=O)COC(=O)c1sc2ccccc2c1Cl	-1	5	-2	-5	2
COc1cc(C(=O)OCC(=O)Nc2ccc(SC(F)F)cc2)cc(OC)c1OC	-1	-9	5	-7	-5
O=C(C1CCCC1)N1CCC(CC2CC(c3cccc(Br)c3)=NO2)(C(=O)NCC2CCCCC2)CC1 (stereo not given)	-2	2	-43	-5	43
COc1cc2sc3ccc(-c4ccc(CN5CCOCC5)cc4)cc3c(=O)c2cc1OC	-6	-18	-71	-6	71*
O=C(Cc1ccccc1[N+](=O)[O-])NCCCc1ccccc1	.	-1	12	-1	-12
CCOC(=O)NCCOC(=O)Nc1ccc(Cl)cc1	-1	0	18	0	-18
COc1cccc(NC(=O)CSc2nc3ccsc3c(=O)n2-c2ccc(C(=O)O)cc2)c1	-1	-9	9	44*	-9
CCn1c(SCC(=O)Nc2ncc(C(F)(F)F)cc2Cl)nnc1-c1cccc(C)c1	0	-9	26	6	-26
CCN1CCN(C(=O)c2cc(=O)c3cc(C)ccc3o2)CC1	-1	-18	11	44*	-11
O=C1/C(=C/c2cccs2)SC(=S)N1NS(=O)(=O)c1ccccc1	-3	-2	13	1	-13
CC(C)=CCCC1(C)C=Cc2c(c(C)cc3c2[nH]c2cc(O)ccc23)O1 (stereo not given)	0	2	-107	-6	107*
O=[N+]([O-])c1ccc(/C=N/Nc2cc(Cl)nc(-c3ccccc3)n2)cc1	0	-4	-6	-3	6
Clc1cccc(-c2cc3nc4c(c(N5CCOCC5)n3n2)CCCC4)c1	-2	-2	-77	-2	77*
Cc1sc(NC(=O)CN2CCCC2)nc1-c1ccc2c(c1)CCN2C(=O)c1cccc(F)c1	-2	4	-50	165*	50
Cc1cccc(/C=N/NC(=O)c2ccc(NC(=O)c3ccc(Cl)cc3)cc2)n1	-3	9	-77	19	77*
CCC(C)Sc1ccc(-c2nc3cnccn3c2NC2CCCCC2)cc1 (stereo not given)	-1	1	-63	-2	63
Cc1ccc(NC(=O)OCCNC(=O)OC(C)C)cc1	0	-10	3	38*	-3
C/C(=N/NC(=O)CNC(=O)c1ccccn1)c1ccccc1	-2	-2	-10	-2	10
COc1cccc(-n2c(=O)c3sccc3n(CC(=O)NCC3CCCO3)c2=O)c1 (stereo not given)	-3	-3	8	39*	-8
COc1cc(C=O)ccc1OCc1cccc(Br)c1	0	4	.	-3	.
COc1ccc(Nc2nc(-c3cccs3)nc3ccccc23)cc1	-1	14	-75	5	75*
Cc1ccccc1NC(=O)COC(=O)c1cc(S(=O)(=O)N2CCOCC2)ccc1C	0	1	-39	-3	39
Cc1onc(-c2ccccc2Cl)c1C(=O)Nc1nnc(-c2ccc(Cl)cc2Cl)s1	-3	-4	-16	0	16
Cc1ccc(NC(=O)c2cc(CC(C)C)nc3ccccc23)cc1	.	0	-53	0	53
SMILES	CAL PDZ FP-1	ATG4B inhibitor	SR-BI uptake up	CAL PDZ FP-2	SR-BI DiI inh
COc1ccc(C(=O)c2ccc(N3CCOCC3)c([N+](=O)[O-])c2)cc1	-2	-6	-80	-5	80*
CCOc1ccc(S(=O)(=O)N2CN(c3cccc(C(C)=O)c3)c3nc4ccccc4nc32)cc1	-1	10	12	1	-12
CCn1cc(S(=O)(=O)CC(=O)Nc2ccc(C)cc2)c2ccccc21	0	-10	-33	53*	33
Cc1c(OC(C)C(=O)NCCN2CCOCC2)ccc2c3c(c(=O)oc12)CCCC3 (stereo not given)	-1	-5	-7	67*	7
COc1ccc2c(c1)C=C([C@@H]1C[C@H]3CN(c4ccccc4)C(=O)[C@]34CCCN14)CO2	0	4	-13	-5	13
O=C(N/N=C/c1cc([N+](=O)[O-])ccc1O)C1CCCCC1	-1	-1	-87	-1	87*
Cc1ccc2nc(NC(=O)c3ccc(N4C(=O)CCC4=O)cc3)sc2c1	0	-2	-77	-1	77*
Cc1ccc(-c2c(C(=O)N/N=C/c3c[nH]c4ccccc34)nnn2-c2nonc2N)cc1	-2	-17	-85	2	85*
Cc1cc(Nc2ncc(Cl)cc2Cl)n(-c2ccccc2C)n1	-1	32	8	-3	-8
NNC(=O)c1oc2nc(-c3ccccc3)cc(-c3ccccc3)c2c1N	0	-2	-98	-7	98*
COc1ccccc1NC(=O)Nc1nc(CC(=O)N2CCN(c3ccccc3)CC2)cs1	-1	-9	-71	.	?
C=CCNC(=O)/C(=C\c1ccco1)NC(=O)c1ccco1	-3	-4	-7	65*	7
Cc1cc(C(=O)Nc2nc3ccc(S(C)(=O)=O)cc3s2)c(C)o1	0	1	-82	-4	82*
Oc1ccc(N=Nc2ccc3ccccc3c2)cc1	-1	0	-3	3	3
CCN(C(=O)c1cccc(NC(=O)c2ccccc2)c1)C1CCCCC1	-1	13	-62	57*	62
COC(CNC(=O)CNC(=S)N(Cc1ccccc1)Cc1cccnc1)OC	1	-2	32	84*	-32
CCOc1ccccc1C(=O)Nc1cc(Cl)ccc1O	-1	-13	-86	-4	86*
Cc1ccc(NC(=O)c2ccc(Nc3c([N+](=O)[O-])cc([N+](=O)[O-])cc3[N+](=O)[O-])cc2)cc1	-1	-4	-102	0	102*
CCC(C)(C(=O)NC1CCCC1)N(C(=O)CC1NC(=O)NC1=O)c1ccc(C)cc1 (stereo not given)	0	-6	-18	60*	18
CCCOC(=O)c1c(-c2ccc(OC)cc2)oc2ccc(-c3ccc(OC)nc3)cc12	0	7	-73	-2	73*
CC(=O)Nc1ccc(S(=O)(=O)Nc2nc3ccccc3nc2Nc2ccc(C(=O)O)c(O)c2)cc1	1	15	12	-1	-12
CCOC(=O)c1sc2nc(C3CC3)cc(-c3ccc(F)cc3)c2c1N	-2	-7	-77	-1	77*
O=C(Nc1c2c(nn1-c1ccc(Cl)cc1)CS(=O)(=O)C2)c1ccccc1	-1	-5	-14	-2	14
C=CCNC(=O)c1c(O)c2cccc3c2n(c1=O)CCC3	-1	3	-9	33*	9
COc1ccc(/C=C/C2=CC(C)(C)NC(=S)N2)cc1OC	-2	-1	-83	1	83*
COc1ccc(C=O)cc1Oc1nc(Cl)ncc1F	0	-3	-1	7	1
COc1cccc(C2C(C(=O)c3cc4ccccc4o3)=C(O)C(=O)N2CCN(C)C)c1OC (stereo not given)	.	3	0	33*	0
COc1cc(OC)cc(C(=O)N2CCN(C(=O)c3cccs3)CC2)c1	-2	-6	.	0	.
